Test results from ChEMBL document CHEMBL1130053, “Synthesis and biological evaluation of the enantiomers of the potent and selective A1-adenosine antagonist 1,3-dipropyl-8-[2-(5,6-epoxynorbonyl)]-xanthine” (J Med Chem, 1997).

Legend:
Rattus norvegicus [1] = experiment: Urine output (collected per 4 h) in Saline -Loaded Rats at 1.0 mg /kg intravenous dose; assay type: functional
How it was run: (§1)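 Sprague-Dawley rats (250-350 g), 2 h equilibration, then tail-vein dosing (vehicle 50% saline/40% PEG/10% ethanol, 1.0 mL/kg). This was followed at once by 40 mL/kg saline po. Urine collected 4 h in metabolic cages, volume by weight, Na⁺/K⁺ by flame photometry. n = 6-7 per dose, mean ± SEM, 1-way ANOVA with Bonferroni test versus vehicle.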

Adenosine receptor A1 [2] = molecular target: T1, Adenosine receptor A1 (Homo sapiens, UniProt P30542); experiment: Inhibition of binding to membranes from HEK293 cells expressing human Adenosine A1 receptor; assay type: cell membranes
T1 sequence (P30542 whole entry): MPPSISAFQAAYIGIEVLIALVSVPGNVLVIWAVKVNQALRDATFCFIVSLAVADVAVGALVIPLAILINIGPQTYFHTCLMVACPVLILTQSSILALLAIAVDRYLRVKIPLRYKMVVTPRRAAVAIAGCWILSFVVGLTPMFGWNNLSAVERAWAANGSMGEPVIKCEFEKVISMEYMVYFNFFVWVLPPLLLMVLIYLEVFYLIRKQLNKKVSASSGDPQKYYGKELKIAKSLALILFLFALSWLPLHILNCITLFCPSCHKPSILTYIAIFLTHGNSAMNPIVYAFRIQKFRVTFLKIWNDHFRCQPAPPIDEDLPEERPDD

Rattus norvegicus [3] = experiment: Potassium ion output (collected per 4 h) in Saline -Loaded Rats at 0.1 mg /kg intravenous dose; assay type: functional; how it was run: as §1
Adenosine A2 receptor = Adenosine A2 receptor (Rattus norvegicus, UniProt P29276+P30543); experiment: Binding affinity for Adenosine A2 receptor from rat striatal membranes
Adenosine receptor A1 [4] = molecular target: T2, Adenosine receptor A1 (Rattus norvegicus, UniProt P25099); experiment: Binding affinity for Adenosine A1 receptor of rat forebrain
T2 sequence (P25099 whole entry): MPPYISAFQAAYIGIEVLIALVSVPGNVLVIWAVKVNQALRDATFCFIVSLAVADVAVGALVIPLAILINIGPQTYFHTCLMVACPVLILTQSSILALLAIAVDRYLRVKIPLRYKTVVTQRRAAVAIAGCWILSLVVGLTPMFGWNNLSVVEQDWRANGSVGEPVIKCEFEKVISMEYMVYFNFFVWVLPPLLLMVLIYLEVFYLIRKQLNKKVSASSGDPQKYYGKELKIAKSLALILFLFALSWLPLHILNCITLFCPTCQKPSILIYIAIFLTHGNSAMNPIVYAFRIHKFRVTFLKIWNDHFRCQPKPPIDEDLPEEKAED

Adenosine receptor A1 [5] = molecular target: T3, Adenosine receptor A1 (Cavia porcellus, UniProt P47745); experiment: Binding affinity for Adenosine A1 receptor from Guinea pig membranes
T3 sequence (P47745 whole entry): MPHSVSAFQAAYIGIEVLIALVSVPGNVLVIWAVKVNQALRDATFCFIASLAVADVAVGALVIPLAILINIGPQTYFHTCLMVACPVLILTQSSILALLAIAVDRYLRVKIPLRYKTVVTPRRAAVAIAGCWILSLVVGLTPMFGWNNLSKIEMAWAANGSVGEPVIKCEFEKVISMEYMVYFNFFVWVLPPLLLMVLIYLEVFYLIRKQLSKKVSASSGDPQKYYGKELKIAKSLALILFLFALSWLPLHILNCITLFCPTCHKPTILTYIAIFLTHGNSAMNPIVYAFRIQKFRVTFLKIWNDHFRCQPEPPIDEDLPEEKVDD

Rattus norvegicus [6] = experiment: Urine output (collected per 4 h) in Saline -Loaded Rats at 0.1 mg /kg intravenous dose; assay type: functional; how it was run: as §1
Rattus norvegicus [7] = experiment: Sodium ion output (collected per 4 h) in Saline -Loaded Rats at 0.1 mg /kg intravenous dose; assay type: functional; how it was run: as §1
Rattus norvegicus [8] = experiment: Potassium ion output (collected per 4 h) in Saline -Loaded Rats at 1.0 mg /kg intravenous dose; assay type: functional; how it was run: as §1
Rattus norvegicus [9] = experiment: Potassium ion output (collected per 4 h) in Saline -Loaded Rats at 0.01 mg /kg intravenous dose; assay type: functional; how it was run: as §1
Rattus norvegicus [10] = experiment: Sodium ion output (collected per 4 h) in Saline -Loaded Rats at 1.0 mg /kg intravenous dose; assay type: functional; how it was run: as §1
Rattus norvegicus [11] = experiment: Sodium ion output (collected per 4 h) in Saline -Loaded Rats at 0.01 mg /kg intravenous dose; assay type: functional; how it was run: as §1
Rattus norvegicus [12] = experiment: Urine output (collected per 4 h) in Saline -Loaded Rats at 0.01 mg /kg intravenous dose; assay type: functional; how it was run: as §1

Ki (Adenosine receptor A1 [2]) [nM] | Ki (Adenosine A2 receptor) [nM] | Ki (Adenosine receptor A1 [4]) [nM] | Ki (Adenosine receptor A1 [5]) [nM] | SMILES | Urine output (Rattus norvegicus [1]) [mL/kg] | K+ output (Rattus norvegicus [3]) [mmol/kg] | Urine output (Rattus norvegicus [6]) [mL/kg] | Na+ output (Rattus norvegicus [7]) [mmol/kg] | K+ output (Rattus norvegicus [8]) [mmol/kg] | K+ output (Rattus norvegicus [9]) [mmol/kg] | Na+ output (Rattus norvegicus [10]) [mmol/kg] | Na+ output (Rattus norvegicus [11]) [mmol/kg] | Urine output (Rattus norvegicus [12]) [mL/kg]
0.82 | 309 | 1.43 | 3.15 | CCCn1c(=O)c2nc(C3CC4CC3C3OC43)[nH]c2n(CCC)c1=O (stereo in doubt) | 43.2 | 1.22 | 33 | 5.14 | 1.42 | 1.1 | 6.54 | 3.54 | 23.2
0.8 | 551 | 5.12 | 3.17 | CCCn1c(=O)c2nc(C3CC4CC3C3OC43)[nH]c2n(CCC)c1=O (stereo in doubt; 8) | 44.1 | 0.89 | 31.3 | 4.56 | 1.84 | 0.97 | 5.99 | 3.8 | 26.8
0.45 | 1250 | 0.67 | 1.43 | CCCn1c(=O)c2nc(C3CC4CC3C3OC43)[nH]c2n(CCC)c1=O (stereo in doubt; 12) | 37.1 | 1.34 | 35.1 | 5.29 | 1.09 | 0.75 | 5.86 | 3.02 | 21.7
 | 510 |  |  | CCCn1c(=O)c2nc(C34CC5CC(CC3C5)C4)[nH]c2n(CCC)c1=O [ROLOFYLLINE] |  |  |  |  |  |  |  |  | 
